Test results: PubChem BioAssay AID624080 (The Scripps Research Institute Molecular Screening Center, 2012)
“And” between values parts separate entries of the source, which are not always exact repeats. Equal values may be shown once. The source made the active and inactive calls.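 Rule for the calls: active = compound whose MIC, giving a fourfold drop in bacterial growth, is 10 µM or lower; inactive = the rest.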

What was measured:
[1] = tested on: VIM-2 P. aeruginosa PA641 growth with imipenem, OD590; experiment: growth inhibition synergy with imipenem, VIM-2 bacteria – clinical strain PA641, MIC, late-stage follow-up (AID 624080)
Summary of the method: (§1)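 Buffer or medium: cation-adjusted Mueller-Hinton broth / Doses: compound two-fold series, checkerboard format / Incubation: ≥18 h at 37 °C, aerobic / Measured by: turbidity by absorbance at 590 nm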

[2] = as above; settings: VIM-2 P. aeruginosa PA641 growth with imipenem, OD590; measured here: max imipenem fold potentiation; stronger effect = higher value
Summary of the method: as §1

| SMILES | MIC [1] | fold potentiation [2] |
| --- | --- | --- |
| CCN(CC)OC(=O)CN1C(=O)/C(=C/c2c(Cl)cccc2Cl)SC1=S | > 100 µM (inactive) | – |
| O=C(CN1C(=O)/C(=C/c2c(Cl)cccc2Cl)SC1=S)NN1CCN(C(=O)c2ccccc2)CC1 | > 50 µM (inactive) | – |
| O=C(CN1C(=O)/C(=C/c2c(Cl)ccc(Cl)c2Cl)SC1=S)NCc1ccccn1 | > 50 µM (inactive) | – |
| CN1CCN(NC(=O)CN2C(=O)/C(=C/c3c(Cl)ccc(Cl)c3Cl)SC2=S)CC1 | > 50 µM (inactive) | 4 and 2 |
| CN1CCN(NC(=O)CN2C(=O)/C(=C/c3c(F)cccc3C(F)(F)F)SC2=S)CC1 | > 50 µM (inactive) | – |
| O=C(CN1C(=O)/C(=C/c2c(Cl)ccc(Cl)c2Cl)SC1=S)NN1CCCCC1 | > 50 µM (inactive) | – |
| CC(C)(C)OC(=O)N1CCN(NC(=O)CN2C(=O)/C(=C/c3c(Cl)cccc3Cl)SC2=S)CC1 | > 100 µM (inactive) | – |
| O=C(CN1C(=O)/C(=C/c2c(Cl)cccc2Cl)SC1=S)NCc1ccccn1 | > 100 µM (inactive) | 2 |
| CC(C)(C)OC(=O)N1CCN(NC(=O)CN2C(=O)/C(=C/c3c(Cl)ccc(Cl)c3Cl)SC2=S)CC1 | > 50 µM (inactive) | – |
| CN1CCN(NC(=O)CN2C(=O)/C(=C/c3c(F)cccc3Cl)SC2=S)CC1 | > 50 µM (inactive) | – |
| CN1CCN(NC(=O)CN2C(=O)/C(=C/c3c(Cl)cccc3Cl)SC2=S)CC1 | > 100 µM (inactive) | 2 |
| O=C(CN1C(=O)/C(=C/c2c(Cl)ccc(Cl)c2Cl)SC1=S)NN1CCNCC1 | > 50 µM (inactive) | 2 |
| O=C(CN1C(=O)/C(=C/c2c(Cl)cccc2Cl)SC1=S)NN1CCNCC1 | > 50 µM (inactive) | 2 |
| CC(=O)N1CCN(NC(=O)CN2C(=O)/C(=C/c3c(Cl)cccc3Cl)SC2=S)CC1 | > 50 µM (inactive) | 2 |
| O=C(CN1C(=O)/C(=C/c2c(Cl)cccc2Cl)SC1=S)NN1CCN(Cc2ccccc2)CC1 | > 50 µM (inactive) | – |
| O=C(CN1C(=O)/C(=C/c2c(Cl)cccc2Cl)SC1=S)NN1CCCCC1 | > 100 µM (inactive) | – |
| CN1CCN(NC(=O)CN2C(=O)/C(=C/c3c(C(F)(F)F)ccc(Cl)c3Cl)SC2=S)CC1 | > 50 µM (inactive) | 4 |
| O=C(O)CN1C(=O)/C(=C/c2c(Cl)cccc2Cl)SC1=S | > 100 µM (inactive) | – |
| CN1CCN(NC(=O)CN2C(=O)/C(=C/c3c(Cl)ccc(C(F)(F)F)c3Cl)SC2=S)CC1 | > 50 µM (inactive) | 2 |
| CN1CCN(C(=O)CN2C(=O)/C(=C/c3c(Cl)ccc(Cl)c3Cl)SC2=S)CC1 | > 50 µM (inactive) | 4 |
